Laboratory results taken from ChEMBL document CHEMBL3871266, “Synthesis and cytotoxic activity of novel A-ring cleaved ursolic acid derivatives in human non-small cell lung cancer cells” (Eur J Med Chem, 2016).
Active and inactive are the calls of the source. No cut-off for these calls is given here.

Key:
NCI-H460 [1] = assay: Induction of autophagy in human NCI-H460 cells expressing CTR5 gene measured after 24 hrs by microarray method; assay type: functional, cell-based
NCI-H460 [2] = assay: Induction of apoptosis in human NCI-H460 cells expressing CTR5 gene assessed as late apoptotic cells at 20 uM measured after 72 hrs by Annexin V-Cy5/propidium iodide staining-based flow cytometry (reference value: 2.7%); assay type: functional
NCI-H460 [3] = assay: Induction of apoptosis in human NCI-H460 cells expressing CTR5 gene assessed as late apoptotic cells at 4 uM measured after 72 hrs by Annexin V-Cy5/propidium iodide staining-based flow cytometry (reference value: 2.7%); assay type: functional
[4] = Upregulation of Atg3 level in human NCI-H460 cells expressing CTR5 gene at 3.5 uM measured after 24 hrs by reverse-phase protein array method relative to control; assay type: functional, cell-based
[5] = Upregulation of Atg7 level in human NCI-H460 cells expressing CTR5 gene at 3.5 uM measured after 24 hrs by reverse-phase protein array method relative to control; assay type: functional, cell-based
NCI-H460 [6] = assay: Induction of apoptosis in human NCI-H460 cells expressing CTR5 gene assessed as cleaved PARP level at 3 to 5.5 uM measured after 24 hrs by Western blot analysis; assay type: functional, cell-based
How it was run: (§1)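 Cells were seeded at 3×10^5 (H460) or 4.2×10^5 (H322) per dish and treated 24h later with DMSO or a concentration series for 24h. Lysed in cold RIPA with phosphatase and protease inhibitors, then sonicated. 30 μg protein run on Bis-Tris gels and transferred to nitrocellulose or PVDF. Detection used infrared secondary antibodies on an Odyssey imager. Signal normalized to β-actin or GAPDH and to DMSO control; three independent experiments.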

NCI-H460 [7] = assay: Induction of apoptosis in human NCI-H460 cells expressing CTR5 gene assessed as increase in cleavage of procaspase8 at 3 to 4.5 uM measured after 24 hrs by Western blot analysis; assay type: functional, cell-based; how it was run: as §1
[8] = target: Serine/threonine-protein kinase mTOR (Homo sapiens) (UniProt P42345); assay: Inhibition of mTOR in human NCI-H460 cells expressing CTR5 gene assessed as upregulation of EIF4E pS09 level; assay type: cell-based
NCI-H322 = assay: Increase in lipidation of LC3A/B1 to LC3A/B2 in human NCI-H322 cells measured after 24 hrs by Western blot analysis; assay type: functional, cell-based; how it was run: as §1
NCI-H460 [9] = assay: Induction of apoptosis in human NCI-H460 cells expressing CTR5 gene assessed as early apoptotic cells at 5 uM measured after 72 hrs by Annexin V-Cy5/propidium iodide staining-based flow cytometry (reference value: 1.7%); assay type: functional
[10] = Downregulation of p62 level in human NCI-H460 cells expressing CTR5 gene at 3 to 5.5 uM measured after 24 hrs by Western blot analysis; assay type: functional, cell-based; how it was run: as §1
[11] = Upregulation of LC3-2 level in human NCI-H460 cells expressing CTR5 gene at 3.5 uM measured after 24 hrs by reverse-phase protein array method relative to control; assay type: functional, cell-based
NCI-H460 [12] = assay: Induction of apoptosis in human NCI-H460 cells expressing CTR5 gene assessed as late apoptotic cells at 5 uM measured after 72 hrs by Annexin V-Cy5/propidium iodide staining-based flow cytometry (reference value: 3.2%); assay type: functional
[13] = Cytotoxicity against human LKB1-positive NCI-H460 cells assessed as reduction in cell viability measured after 72 hrs by CellTiter-Blue cell viability assay; assay type: functional, cell-based; conditions: Homo sapiens, NCI-H460, 72 h; read-out: IC50
How it was run: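 Monolayer cultures in RPMI-1640 with 10% FBS at 37°C, seeded at 850 (H460 CTR5), 660 (H460 LKB1+/+) or 1780 (H322) cells/well so that the end point reaches 70–80% confluence. Treated 72h; vehicle 0.15% DMSO. CellTiter-Blue added until colour change (50–60, 80–90 or 100–120 min respectively), fluorescence read at 590 nm. IC50 by nonlinear regression; three independent experiments.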

NCI-H460 [14] = assay: Induction of apoptosis in human NCI-H460 cells expressing CTR5 gene assessed as decrease in procaspase3 level at 4.5 uM measured after 24 hrs by Western blot analysis; assay type: functional; parameters: scale not given: the % may be the effect or the level left; how it was run: as §1
NCI-H460 [15] = assay: Induction of apoptosis in human NCI-H460 cells expressing CTR5 gene assessed as viable cells at 4 uM measured after 72 hrs by Annexin V-Cy5/propidium iodide staining-based flow cytometry (reference value: 94.6%); assay type: functional; conditions: NCI-H460, 72 h, read-out: Activity
NCI-H460 [16] = assay: Induction of apoptosis in human NCI-H460 cells expressing CTR5 gene assessed as necrotic cells at 20 uM measured after 72 hrs by Annexin V-Cy5/propidium iodide staining-based flow cytometry (reference value: 0.9%); assay type: functional
[17] = Cytotoxicity against human NCI-H322 spheroids assessed as reduction in cell viability measured after 96 hrs by CellTiter-Glo luminescence viability assay; assay type: functional; conditions: NCI-H322, 96 h
How it was run: (§2)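 Spheroids grown in round-bottom ultralow-attachment wells, 495 (H460 CTR5) or 650 (H322) cells/well. Drug exposure 96h with DMSO vehicle. CellTiter-Glo added, shaken 20 min, left 10 min, then luminescence read. IC50 by nonlinear regression; three independent experiments.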

[18] = Upregulation of Beclin1 level in human NCI-H460 cells expressing CTR5 gene at 3.5 uM measured after 24 hrs by reverse-phase protein array method relative to control; assay type: functional, cell-based
[19] = Downregulation of Mcl1 long isoform protein expression in human NCI-H460 cells expressing CTR5 gene at 3 to 4.5 uM measured after 24 hrs by Western blot analysis; assay type: functional, cell-based; how it was run: as §1
[20] = target: Serine/threonine-protein kinase mTOR (Homo sapiens) (UniProt P42345); assay: Inhibition of mTOR in human NCI-H460 cells expressing CTR5 gene assessed as decrease in S6 phosphorylation at S235/236 site by reverse-phase protein array method relative to control; assay type: cell-based
[21] = Cytotoxicity against human NCI-H460 spheroids expressing CTR5 gene assessed as reduction in cell viability measured after 96 hrs by CellTiter-Glo luminescence viability assay; assay type: functional, cell-based; conditions: NCI-H460, 96 h; how it was run: as §2
NCI-H460 [22] = assay: Induction of autophagy in human NCI-H460 cells expressing CTR5 gene assessed as acidic vesicular organelle formation at 3 uM measured after 72 hrs by acridine orange dye based flow cytometry (reference value: 91.2%); assay type: functional
NCI-H460 [23] = assay: Induction of apoptosis in human NCI-H460 cells expressing CTR5 gene assessed as early apoptotic cells at 4 uM measured after 72 hrs in presence of autophagy inhibitor chloroquine by Annexin V-Cy5/propidium iodide staining-based flow cytometry (reference value: 1.8%); assay type: functional
NCI-H460 [24] = assay: Induction of apoptosis in human NCI-H460 cells expressing CTR5 gene assessed as viable cells at 5 uM measured after 72 hrs by Annexin V-Cy5/propidium iodide staining-based flow cytometry (reference value: 93%); assay type: functional; conditions: NCI-H460, 72 h, read-out: Activity
NCI-H460 [25] = assay: Induction of apoptosis in human NCI-H460 cells expressing CTR5 gene assessed as necrotic cells at 4 uM measured after 72 hrs in presence of autophagy inhibitor chloroquine by Annexin V-Cy5/propidium iodide staining-based flow cytometry (reference value: 0.9%); assay type: functional
[26] = Downregulation of p62 level in human NCI-H322 cells at 3 to 5.5 uM measured after 24 hrs by Western blot analysis; assay type: functional, cell-based; how it was run: as §1

C=C(C)[C@@H]1CC[C@]2(C)[C@H](C[C@@H](F)C34OC(=O)[C@@]5(CC[C@@H](C)[C@H](C)[C@@H]35)CC[C@]42C)[C@@]1(C)CCC(=O)NCCC
Activity (NCI-H460 [1]): Active | Activity (NCI-H460 [2]): 2% | Activity (NCI-H460 [3]): 11.5% | Activity [4]: 5.1% | Activity [5]: 4.5% | Activity (NCI-H460 [6]): Active | Activity (NCI-H460 [7]): Active | inhibition [8]: Active | Activity (NCI-H322): Dose-dependent effect | Activity (NCI-H460 [9]): 13.4% | Activity [10]: Active | Activity [11]: 10.7% | Activity (NCI-H460 [12]): 29.1% | IC50 [13]: 4.4 µM | Activity (NCI-H460 [14]): 29% | viability at 4 µM (NCI-H460 [15]): 77.4% | Activity (NCI-H460 [16]): 0.9% | IC50 [17]: 10 µM | Activity [18]: 5.6% | Activity [19]: Dose-dependent effect | inhibition [20]: 11.7% | IC50 [21]: 5.5 µM | Activity (NCI-H460 [22]): 88.6% | Activity (NCI-H460 [23]): 7.6% | viability at 5 µM (NCI-H460 [24]): 51.9% | Activity (NCI-H460 [25]): 3.6% | Activity [26]: Active
